# Assay outcomes: PubChem, several laboratories
# PolyA inh – inhibitors of polyadenylation in S. cerevisiae | actives 0.02% (n = 300,000) | AID 1875 | S. cerevisiae SKY197-pL101 polyadenylation reporter, beta-gal luminescence; efflux-impaired pdr1/pdr3 knockout yeast; score 100 = 6 SD above DMSO | activity score, % at 12 µM;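 active = lowest replicate activity score at least 50, where 100 means six control SD above control mean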;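 note: yeast exposed to compound for 9 h at 30 °C; higher score means more reporter readthrough which indicates perturbed polyadenylation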
# A3G deaminase – APOBEC3G (human) deaminase inhibition; AID 493012; Q9HC16; recombinant A3G, ssDNA deamination FAM/TAMRA fluorescence; actives 0.28% (n = 330,000); inhibition, % at 20 µM;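 active = inhibition of at least 40% at 20 µM, with no more than 30% in the related APOBEC3A deaminase screen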
# AHR activator – activators of human aryl hydrocarbon receptor. activation, % at 5 µM. P35869. actives 2.5% (n = 320,000). AHR-responsive luciferase reporter cells, luminescence; in the data active = activation above about 47%
# Arrestin-AP2 inh – inhibitors of human beta-arrestin and AP2 interaction; FITC-arrestin peptide / GST-AP2 beads, flow cytometry; AP2 beta2 appendage carries R879A mutation; inhibition, % at 10 µM; actives 0.31% (n = 340,000); AID 504490;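 active = inhibition above a set limit, near 3 SD of compounds lacking own fluorescence, cut at about 54% in these data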
#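 System: GST-AP2 R879A glutathione beads; medium: PBS, Tween 20 0.05%, BSA 0.1%; reagent: fluorescein-tagged arrestin peptide at 50 nM final; schedule: pre-incubation 12 min, peptide binding 1 h, room temperature; detection: flow cytometry, FL1 (488/535 nm); read-out: inhibition as reduced fluorescein signal on beads, percent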
# APOBEC3A inh – inhibitors of human APOBEC3A DNA deaminase; AID 493011; inhibition, % at 20 µM; recombinant A3A, FAM/TAMRA ssDNA deamination fluorescence; actives 0.41% (n = 330,000);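 active = at least 40% inhibition at 20 µM here, with at most 30% in a related deaminase screen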
# UCH37 inh – blocks the human deubiquitinase UCH37. Q9Y5K5. purified proteasome/UCH37, Ub-AMC cleavage fluorescence. inhibition, % (no concentration beside the values). actives 0.33% (n = 330,000). AID 588478;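 active = mean inhibition over replicate wells above about 20%, limit read from the data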
#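 Signal – fluorescence, ex 355 nm, em 460 nm · System – Proteasome-bound UCH37 · Input – 0.15 nM proteasome as dispensed · Timing – 30 min preincubation with enzyme, 25 min cleavage at room temperature · Read-out basis – percent inhibition of cleavage signal versus uninhibited and no-proteasome wells · Medium – Tris-HCl pH 7.4 with ATP-MgCl2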
# Arr AP2 CP1 – inhibitors of human beta-arrestin and AP2 interaction. shares compounds with Arrestin-AP2 inh. GST-AP2 beads, FITC arrestin peptide binding, flow cytometry; GST-fused beta2-adaptin appendage, R879A mutant. inhibition, % at 10 µM. actives 2% (n = 1,300). AID 504908;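 active = inhibition above a set limit, roughly 3 SD of non-fluorescent compound noise, cut at about 38% in these data; inactive = inhibition at or below that limit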;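 note: loss of bead fluorescence from 50 nM FITC arrestin peptide bound to appendage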
# GST GSH counter – counter-screen for beta-arrestin AP2 inhibitors: GST-GSH bead binding; AID 588338; shares compounds with Arrestin-AP2 inh; inhibition, % at 10 µM; GST-fluorescein binding to GSH beads, fluorescence; actives 2% (n = 1,300);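 active = inhibition above 50%, about 3 SD of the inhibition seen with non-fluorescent compounds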;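 note: fluorescein maleimide labelled GST captured on 4 micron glutathione beads; higher means more loss of bead fluorescence from quenching or blocked binding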
# Numbers stand for hits; . = inactive; / = no result shown. A selection: hits, their analogues and other compounds. The true share with any hit is near 3.4%.
SMILES,PolyA inh,A3G deaminase,AHR activator,Arrestin-AP2 inh,APOBEC3A inh,UCH37 inh,Arr AP2 CP1,GST GSH counter
Fc1ccc(C=NNC(=S)Nc2ccc(Cl)cc2)cc1F,/,/,/,/,/,.,/,/
COc1ccc(C)cc1N(C(=O)c1snc(C(N)=O)c1N)C(C(=O)NC1CCCCC1)c1ccc(C)o1 (stereo unspecified),.,.,/,72.0,.,.,.,.
Cn1c(=O)[nH]c(=O)c2c1nc(NN=Cc1ccncc1)n2Cc1ccc(F)cc1,/,/,/,/,/,.,/,/
COc1ccc(-c2nnc(SCc3ccccc3F)o2)cc1OC,.,.,.,84,.,.,.,/
COc1ccc(CCNC(=O)CCCCC(=O)NCCc2ccc(OC)cc2)cc1,.,.,.,.,.,.,/,/
O=C(NCc1ccccc1)c1cc(S(=O)(=O)N2CCCCC2)ccc1N1CCOCC1,.,.,.,.,.,.,/,/
O=C(Cn1ccc2ccccc2c1=O)Nc1ccc2c(c1)OCO2,.,.,.,.,.,.,/,/
COc1cccc(-c2nc3ccccc3c(=O)o2)c1,.,.,.,.,.,.,/,/
CCOC(=O)C(=Cc1ccc(OCc2ccc([N+](=O)[O-])cc2)c(OC)c1)C(=O)OCC,.,.,.,81,.,.,.,.
COC(=O)c1cccc(Cn2c(Cl)c(/C=N/NC(=O)c3ccco3)sc2=O)c1,.,.,.,57,.,/,.,.
CCN(C(=O)COC(=O)Cc1c[nH]c2ccccc12)c1c(N)n(Cc2ccccc2)c(=O)[nH]c1=O,.,.,.,70.7,.,.,.,.
O=C(NC(=S)Nc1ccccc1N1CCCCC1)c1cccs1,.,.,.,.,.,.,/,/
O=C(CCSCCC(=O)Nc1c(F)c(F)c(F)c(F)c1F)Nc1c(F)c(F)c(F)c(F)c1F,.,.,.,58.1,.,.,.,.
COc1ccc(NC(=O)c2ccc(N3C(=O)C4CC=C(Cl)CC4C3=O)cc2)cc1 (stereo unspecified),.,.,.,.,.,.,/,/
COC(=O)C(=Cc1ccc(OCc2ccc([N+](=O)[O-])cc2)c(OC)c1)C(=O)OC,.,.,.,.,.,.,/,/
CCCCCC=NNC(=O)c1[nH]c2ccc([N+](=O)[O-])cc2c1C,/,/,/,/,/,.,/,/
CN(C)c1ccc(/C=N\Nc2nc(-c3ccccc3)cc(=O)[nH]2)cc1,.,.,.,102,.,/,.,.
COc1cc(C=NNC(=O)NC2CCCCC2)cc(OC)c1O,/,/,/,/,/,.,/,/
CN1CCN(CCC(=O)NN=C/C=C2\N(C)c3ccccc3C2(C)C)CC1,/,/,/,/,/,.,/,/
Nc1nnn(CC(=O)NN=C/C=C/c2ccccc2)n1,/,/,/,/,/,.,/,/
CCCCc1ccc(NC(=O)Nc2cnccn2)cc1,.,.,.,.,.,.,.,.
O=C(CN1CCN(Cc2ccccc2Cl)CC1)NN=C/C=C/c1ccco1,/,/,/,/,/,.,/,/
COc1cccc(C=NNC(=O)CNC(=O)COc2ccccc2)c1O,/,/,/,/,/,.,/,/
COc1cc(C=NNc2ccccn2)ccc1O,/,/,/,/,/,.,/,/
CSc1ccc(C(=O)C2CCCN(C(=O)c3nn(C)c(=O)c4ccccc34)C2)cc1 (stereo unspecified),.,.,.,57.9,.,.,.,.
CCN(CC)c1ccc(C=Nn2c(C)nc3ccccc3c2=O)cc1,/,/,/,/,/,.,/,/
CCCCc1cc(=O)oc2cc(C)cc(OC(C)C(=O)NCc3ccncc3)c12 (stereo unspecified),.,.,.,66.9,.,.,.,.
CCOC(=O)c1ccc(N=c2sc(C(=O)OC)cc(=O)n2C2CC2)cc1,.,.,.,106,.,.,.,89
OC(C#Cc1ccccn1)c1cccs1 (stereo unspecified),.,.,.,99,.,.,.,.
Cn1ccnc1SCc1cn2ccccc2n1,.,.,.,83,.,.,.,.
